Each structure is given as a SMILES string.

Data on five compounds can be found in ChEMBL document CHEMBL3297702, “Improving photodynamic inactivation of bacteria in dentistry: highly effective and fast killing of oral key pathogens with novel tooth-colored type-II photosensitizers” (J Med Chem, 2014).

One data set relates to Leishmania infantum. Briefly: Leishmanicidal activity against amastigote stage of Leishmania infantum MCAN/ES/89/IPZ229/1/89 after 2 hrs by MTT assay. It counts as functional, organism-based. As to conditions: MCAN/ES/89/IPZ229/1/89, 2 h; call rule not given here.
Data set [1] can be described thus: Photobleaching of the compound irradiated with laser energy at 405 nm for 5 mins. It counts as physicochemical. More on the design: dose or concentration left out as unconfirmed.
Another data set has as its system Leishmania donovani. Briefly: Leishmanicidal activity against promastigote stage of Leishmania donovani MHOM/SD/00/1S-2D after 2 hrs by MTT assay. The format is functional, organism-based.
Data set [2] can be described thus: Induction of singlet oxygen generation measured over 20 mins by luminescence assay. It counts as physicochemical.
Data set [3] concerns Enterococcus faecalis. Briefly: Photodynamic inactivation of Enterococcus faecalis ATCC 29212 assessed as reduction of log10 CFU at 1 uM incubated prior to irradiation with 150 j/cm'2 for 120 secs measured after 24 hrs by agar plating method (reference value: <1 no unit). The format is functional. The essentials:
(§1)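 E. faecalis ATCC 29212, aerobic overnight BHI culture at 37 °C, was harvested at stationary phase and suspended in PBS at 10^7–10^8 bacteria/mL. It was mixed 1:1 with PS to 0–250 µM final, held 10 s, then illuminated (1260 ± 50 mW/cm2) or kept dark. Dilutions were plated on Mueller-Hinton agar, aerobic 37 °C 24 h, CFU counted. Medians of three independent triplicate experiments, referred to untreated controls.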

Data set [4] relates to Enterococcus faecalis. In words: Photodynamic inactivation of Enterococcus faecalis ATCC 29212 assessed as reduction of log10 CFU at 1 uM incubated prior to irradiation with 50 j/cm'2 for 40 secs measured after 24 hrs by agar plating method (reference value: <1 no unit). The format is functional. The essentials: as §1
The subject of data set [5] is Enterococcus faecalis. In words: Photodynamic inactivation of Enterococcus faecalis ATCC 29212 assessed as reduction of log10 CFU at 5 uM incubated prior to irradiation with 50 j/cm'2 for 40 secs measured after 24 hrs by agar plating method (reference value: <1 no unit). The format is functional. The essentials: as §1
Data set [6] deals with Enterococcus faecalis. In words: Photodynamic inactivation of Enterococcus faecalis ATCC 29212 assessed as reduction of log10 CFU at 100 uM incubated prior to irradiation with 25 j/cm'2 for 20 secs measured after 24 hrs by agar plating method (reference value: <1 no unit). It counts as functional. The essentials: as §1
Data set [7] concerns Enterococcus faecalis. In words: Photodynamic inactivation of Enterococcus faecalis ATCC 29212 assessed as reduction of log10 CFU at 10 uM incubated prior to irradiation with 25 j/cm'2 for 20 secs measured after 24 hrs by agar plating method (reference value: <1 no unit). It counts as functional. The essentials: as §1
Data set [8] is described as follows: Octanol-water partition coefficient, log P of the compound at 1 x 10^-4 mol at room temperature after 10 mins by UV/vis spectroscopic analysis. It counts as physicochemical.
Data set [9] deals with Enterococcus faecalis. Briefly: Photodynamic inactivation of Enterococcus faecalis ATCC 29212 assessed as reduction of log10 CFU at 10 uM incubated prior to irradiation with 50 j/cm'2 for 40 secs measured after 24 hrs by agar plating method (reference value: <1 no unit). The format is functional. The essentials: as §1
In data set [10] the test system is Enterococcus faecalis. Briefly: Photodynamic inactivation of Enterococcus faecalis ATCC 29212 assessed as reduction of log10 CFU at 5 uM incubated prior to irradiation with 150 j/cm'2 for 120 secs measured after 24 hrs by agar plating method (reference value: <1 no unit). The format is functional. Summed up: as §1
Data set [11] concerns Enterococcus faecalis. In words: Photodynamic inactivation of Enterococcus faecalis ATCC 29212 assessed as reduction of log10 CFU at 100 uM incubated prior to irradiation with 150 j/cm'2 for 120 secs measured after 24 hrs by agar plating method (reference value: <1 no unit). The format is functional. Summed up:
as §1

Data set [12] relates to Enterococcus faecalis. In words: Photodynamic inactivation of Enterococcus faecalis ATCC 29212 assessed as reduction of log10 CFU at 10 uM incubated prior to irradiation with 150 j/cm'2 for 120 secs measured after 24 hrs by agar plating method (reference value: <1 no unit). The format is functional. Summed up: as §1
For data set [13], the system named is Enterococcus faecalis. Briefly: Photodynamic inactivation of Enterococcus faecalis ATCC 29212 assessed as reduction of log10 CFU at 1 uM incubated prior to irradiation with 25 j/cm'2 for 20 secs measured after 24 hrs by agar plating method (reference value: <1 no unit). It counts as functional. Summed up:
as §1

Data set [14] has as its system Enterococcus faecalis. Briefly: Photodynamic inactivation of Enterococcus faecalis ATCC 29212 assessed as reduction of log10 CFU at 100 uM incubated prior to irradiation with 50 j/cm'2 for 40 secs measured after 24 hrs by agar plating method (reference value: <1 no unit). The format is functional. The essentials:
as §1

Data set [15] relates to Enterococcus faecalis. Briefly: Photodynamic inactivation of Enterococcus faecalis ATCC 29212 assessed as reduction of log10 CFU at 5 uM incubated prior to irradiation with 25 j/cm'2 for 20 secs measured after 24 hrs by agar plating method (reference value: <1 no unit). The format is functional. Summed up:
as §1

For data set [16], the system named is Enterococcus faecalis. In words: Toxicity in Enterococcus faecalis ATCC 29212 assessed as reduction of log10 CFU at 1 to 250 uM incubated for 10 secs under dark condition measured after 24 hrs by agar plating method. The format is organism-based. The following applies: in vivo. Summed up: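 Dark controls. Overnight BHI cultures (EF, SM, AN aerobic; AA anaerobic; 37 °C) were washed into PBS at 10^7–10^8 cells/mL. They were mixed 1:1 with photosensitizer at final 0–250 µM and incubated 10 s, 7.5 min or 15 min, then kept in the dark for 20, 40 or 120 s. Tenfold dilutions were plated: EF on Mueller-Hinton agar, aerobic 24 h; SM on BHI agar, aerobic 48 h; AN on blood agar, aerobic 48 h; AA on BHI agar, anaerobic 48 h; all at 37 °C. CFU were compared with untreated controls; medians of three independent experiments in triplicate.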

Take `COC1=Cc2cccc3ccc(-c4ccccc4)c(c23)C1=O`: the EC50 in the data set with Leishmania infantum and in the data set with Leishmania donovani was < 60 µg/mL each time. Besides, the Stability entry in data set [1] is “Unstable”. In addition, the outcome in data set [2] was Active.

Turning to `CC(c1ccccc1)[N+](C)(C)CC1=Cc2cccc3cccc(c23)C1=O.[Cl-]` (stereo unspecified), the log10cfu in the data set on Enterococcus faecalis [3] was <3; with Enterococcus faecalis [4] it was <1; in the data set on Enterococcus faecalis [5] it was <3; with Enterococcus faecalis [6], >6; in the data set on Enterococcus faecalis [7] it was <3; in the data set on Enterococcus faecalis [9], <3. Further, the log10cfu with Enterococcus faecalis [10] was >6; in the data set with Enterococcus faecalis [11], >6; in the data set on Enterococcus faecalis [12], >6; in the data set with Enterococcus faecalis [13] it was <1; with Enterococcus faecalis [14] it was >6; in the data set with Enterococcus faecalis [15] it was <3. Besides, the lipophilicity (logP) at 10 min in data set [8] is -0.1. Also, the Stability entry in data set [1] is listed as “Unstable”. For the same compound, the values for the Activity result (in [2]; in the data set on Enterococcus faecalis [16]) were “Active” and “Non-toxic”, respectively.

For `O=C1C(O)=Cc2cccc3ccc(-c4ccccc4)c1c23`, the EC50 in the data set on Leishmania infantum and in the data set on Leishmania donovani was < 60 µg/mL each time. Also, the Stability result in data set [1] is “Unstable”. Also, the result in [2] was Active.

Consider `CCCC[N+](C)(C)CC1=Cc2cccc3cccc(c23)C1=O.[Cl-]`, for which the log10cfu is <3 in the data set on Enterococcus faecalis [3]; <1 in the data set with Enterococcus faecalis [4]; <3 in the data set with Enterococcus faecalis [5]; >6 with Enterococcus faecalis [6]; <3 in the data set with Enterococcus faecalis [7]; <3 with Enterococcus faecalis [9]. In addition, the log10cfu with Enterococcus faecalis [10] is recorded as 3; in the data set on Enterococcus faecalis [11], >6; in the data set on Enterococcus faecalis [12], >6; in the data set on Enterococcus faecalis [13], <1; in the data set with Enterococcus faecalis [14], >6; with Enterococcus faecalis [15], <1. Also, the log partition coefficient (logP) at 10 min in data set [8] is -0.8. In data set [1], the Stability result was “Unstable”. Also, the values for the Activity entry (in data set [2]; in the data set on Enterococcus faecalis [16]) were “Active” and “Non-toxic”, respectively.

Compound `O=C1C(CCl)=Cc2cccc3cccc1c23` registered a logP at 10 min in data set [8] of 1.3.
